According to paper PMC2740628 (Colloids and surfaces. B, Biointerfaces, 2009):
Like-named read-outs stand apart in the source and are kept apart here.

What was measured:
Rabbit red blood cells [1] = conditions: at 3.3 mM (highest concentration), data reported previously ref 15; cited from earlier work
B16F10 cells = conditions: cited from earlier work
[2] = DPH steady-state fluorescence anisotropy, membrane partitioning; type: physicochemical; conditions: for Membrane partition coefficient K (DPPC bilayers / aqueous phase): calculated with equation 2 from the depression of Tm, surfactant 0-20 μM; for Effect on phase transition temperature Tm of DPPC (in words): surfactant 0 to 20 μM, DPH-labelled DPPC vesicles
Summary of the method: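 DPPC large unilamellar vesicles were made with DPH at a lipid:DPH molar ratio of 500:1 and surfactant at 0–20 μM, mixed in chloroform and dried. They were hydrated in water above 50 °C for 1 h and extruded 15 times at 50 °C. Anisotropy was read at λex 350/λem 452 nm while cooling from 50 °C to 20 °C at 0.2 °C/min. Tm was taken from anisotropy-temperature plots and K from the Tm shift (ΔHm 31.38 kJ·mol-1). Run in triplicate.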

Rabbit red blood cells [3] = assay: Haemolytic activity test; type: cell-based; conditions: for EC50: 2 h, 37 °C; for Haemolytic activity (in words): 7 μM to 3.3 mM
Summary of the method: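 Rabbit erythrocytes (2% in PBS) were tested in PBS alone or in PBS with 20% fetal bovine serum. Compounds were dissolved in DMSO, then PBS (DMSO at most 5% final) and tested from 7 μM to 3.3 mM. After 2 h at 37 °C, cells were pelleted at 700g for 10 min. Released haemoglobin was read at 540 nm. The value reported is the lowest concentration giving 50% haemolysis.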

[4] = system: B16F10 mouse melanoma cell line; assay: MTT-based cytotoxicity test; type: cell-based; conditions: for EC50: read-out: Cytotoxicity EC50, B16F10, 24 h exposure, MTT, range 1 μM to 250 μM; for Cytotoxicity (in words): B16F10, 24 h, 1 μM to 250 μM
Summary of the method: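 B16F10 cells were grown in D-MEM with 10% FCS, antibiotics and glutamine at 37 °C, 5% CO2. Cells were seeded at 2.5–3.0 × 10^4/mL and grown for 16–24 h. Compounds were added from DMSO/PBS (DMSO below 1% final) at 1–250 μM for 24 h, with octylthioglucoside as positive control. MTT was applied for 3 h, formazan was dissolved with SDS (pH 5.5) and read at 540 nm the next day. EC50 came from dose-response curves, run in triplicate.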

B16 melanoma cell line = conditions: 48 h exposure; cited from earlier work
human erythrocytes = conditions: cited from earlier work
[5] = at 3.3 mM (highest concentration), without serum
[6] = read-out: Haemolytic activity EC50 20 % serum, rabbit red blood cells, PBS containing 20% fetal bovine serum
[7] = read-out: Haemolytic activity EC50 without serum, rabbit red blood cells 2% in PBS, without serum

For `CCCCCCCCCCCCCCCCCO[C@@H]1O[C@H](CO)[C@@H](O)[C@H](O)[C@H]1O` [β-13e], the “Haemolysis, percentage in parentheses after >3.3 mM, 20 % serum” value (Rabbit red blood cells [1]) is given as 5% and the “Apoptosis (in words)” value (B16F10 cells) is given as “induced apoptosis”.

With `CCCCCCCCCCCCCCCCO[C@@H]1O[C@H](CO)[C@H](O)[C@H](O)[C@H]1O` [β-15b, hexadecyl β-D-galactopyranoside] the “Membrane partition coefficient K (DPPC bilayers / aqueous phase)” value [2] was 5.15×10^5, the “Effect on phase transition temperature Tm of DPPC (in words)” value (“Effect” below) [2] was “linear decrease in Tm up to a surfactant concentration of 7 μM and an approximately constant Tm at concentrations ≥ 10 μM” and the “Haemolysis, percentage in parentheses after >3.3 mM, without serum” value (from here on “Haemolysis, percentage … without serum”) (Rabbit red blood cells [3]; [5]) was 40%. For the same molecule, the EC50 (Rabbit red blood cells [3]; [6]) was > 3300 µM, the EC50 (Rabbit red blood cells [3]; [7]) was > 3300 µM and the EC50 [4] was > 250 µM.

For `CCCCCCCCCCCCCCCCO[C@@H]1O[C@H](CO)[C@@H](O[C@H]2O[C@H](CO)[C@@H](O)[C@H](O)[C@H]2O)[C@H](O)[C@H]1O` [β-17b], the “Haemolytic activity (in words)” value (Rabbit red blood cells [3]; rabbit red blood cells) was “most haemolytic compound under investigation”, the EC50 (Rabbit red blood cells [3]; [6]) was 150 µM and the EC50 (Rabbit red blood cells [3]; [7]) was 30 µM. It also gave an EC50 [4] of 67 µM.

In the case of `OC[C@H]1O[C@@H](OCCC(F)(F)C(F)(F)C(F)(F)C(F)(F)C(F)(F)C(F)(F)C(F)(F)C(F)(F)C(F)(F)C(F)(F)F)[C@H](O)[C@@H](O)[C@@H]1O` [3,3,4,4,5,5,6,6,7,7,8,8,9,9,10,10,11,11,12,12,12-heneicosafluoro-dodecyl-β-D-glucopyranoside], the “Toxicity at 50 μM (in words)” value (B16 melanoma cell line) is listed as “nontoxic”.

With `CCCCCCCCCCCCCCO[C@H]1O[C@H](CO)[C@@H](O)[C@H](O)[C@H]1O` [α-13b] the “Haemolysis, percentage in parentheses after >3.3 mM, 20 % serum” value (Rabbit red blood cells [3]; at 3.3 mM (highest concentration), 20 % serum) was 30%, the EC50 (Rabbit red blood cells [3]; [6]) was > 3300 µM and the EC50 (Rabbit red blood cells [3]; [7]) was 2500 µM. The EC50 [4] was 53 µM.

With `CCCCCCCO[C@@H]1O[C@H](CO)[C@H](O)[C@H](O)[C@H]1O` [β-15a] the EC50 (Rabbit red blood cells [3]; [6]) was > 3300 µM, the EC50 (Rabbit red blood cells [3]; [7]) was > 3300 µM and the EC50 [4] was > 250 µM.

In the case of `CCCCCCCCCCCCCCCCCCCO[C@H]1O[C@H](CO)[C@@H](O)[C@H](O)[C@H]1O` [α-13g, nonadecyl α-D-glucopyranoside], the “Haemolytic activity (in words)” value (Rabbit red blood cells [3]; rabbit red blood cells) is reported as “not haemolytic”, the EC50 (Rabbit red blood cells [3]; [6]) is reported as > 3300 µM and the EC50 (Rabbit red blood cells [3]; [7]) is reported as > 3300 µM. The “Cytotoxicity (in words)” value [4] was “did not show a cytotoxic effect” and the EC50 [4] was > 250 µM.

For `CCCCCCCCCCCCCCCCCO[C@H]1O[C@H](CO)[C@@H](O)[C@H](O)[C@H]1O` [α-13e], the “Haemolysis, percentage … without serum” value (Rabbit red blood cells [3]; [5]) was 25%, the EC50 (Rabbit red blood cells [3]; [6]) was > 3300 µM and the EC50 (Rabbit red blood cells [3]; [7]) was > 3300 µM. The EC50 [4] was 37 µM.

In the case of `CCCCCCCCCCCCO[C@@H]1O[C@H](CO)[C@@H](O[C@H]2O[C@H](CO)[C@@H](O)[C@H](O)[C@H]2O)[C@H](O)[C@H]1O` [C12 maltopyranoside], the “Lowest concentration causing lysis of human erythrocytes” value (human erythrocytes) is given as 58 µM.

In the case of `CCCCCCCCCCCCCCCCO[C@H]1O[C@H](CO)[C@@H](O)[C@H](O)[C@H]1O` [α-13d], the “Haemolysis, percentage … without serum” value (Rabbit red blood cells [3]; [5]) is reported as 20%, the EC50 (Rabbit red blood cells [3]; [6]) is reported as > 3300 µM and the EC50 (Rabbit red blood cells [3]; [7]) is reported as > 3300 µM. It also gave an EC50 [4] of 70 µM.

In the case of `OCC1OC(OCCC(F)(F)C(F)(F)C(F)(F)C(F)(F)C(F)(F)C(F)(F)C(F)(F)C(F)(F)C(F)(F)C(F)(F)F)C(O)C(O)C1O` [corresponding β-D-galactopyranoside], the “Toxicity at 50 μM (in words)” value (B16 melanoma cell line) is given as “displayed some toxicity”.

For `CCCCCCCO[C@@H]1O[C@H](CO)[C@@H](O)[C@H](O)[C@H]1O` [β-13a, Heptyl-β-D-glucopyranoside], the “Membrane partition coefficient K (DPPC bilayers / aqueous phase)” value [2] was 4.61×10^4, the “Effect” value [2] was “decreased the phase transition temperature of DPPC only slightly” and the “Haemolytic activity (in words)” value (Rabbit red blood cells [3]; rabbit red blood cells) was “essentially nonhaemolytic”. The EC50 (Rabbit red blood cells [3]; [6]) was > 3300 µM, the EC50 (Rabbit red blood cells [3]; [7]) was > 3300 µM and the “Cytotoxicity (in words)” value [4] was “insignificant”. For the same molecule, the EC50 [4] was > 250 µM.

For `CCCCCCCCCCCCCCCCO[C@@H]1O[C@H](CO)[C@@H](O)[C@H](O)[C@H]1O` [β-13d, hexadecyl β-D-glucopyranoside], the “Membrane partition coefficient K (DPPC bilayers / aqueous phase)” value [2] was 2.78×10^5 and the “Effect” value [2] was “decreased linearly over the entire concentration range investigated”.

For `CCCCCCCCS[C@@H]1O[C@H](CO)[C@@H](O)[C@H](O)[C@H]1O` [OTG, Octylthioglucoside, reference compound], the EC50 (Rabbit red blood cells [3]; [6]) was 3000 µM, the EC50 (Rabbit red blood cells [3]; [7]) was 500 µM and the EC50 [4] was > 250 µM.
